UPR XBP1 act: activators of adaptive XBP1 UPR arm, primary screen, cell-based, CHO-XBP1 luciferase reporter, luminescence, uHTS. IRE1-XBP1 UPR activation; percent of tunicamycin response, DMSO as zero. AID 463104, 2010. activation, % at 20 µM. 0.33% of 330,000 active;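 active = versus positive control, 20 µM dose yields 30% or more activation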;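 also: 100% = tunicamycin at 10 µg/mL and 0% = DMSO only wells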
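assay system = CHO-XBP1 luciferase reporter cells | amount = 1000 cells/well | buffer or medium = F12 plus 10% FBS | compound dosing = single point, 20 µM final compound, 1% DMSO | incubation = 16-18 h cell attachment at 37 °C, then 6 h compound exposure | detection = Steady-Glo luminescence read | controls = tunicamycin 10 µg/mL and vehicle-only wells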
A1 inh: caspase 3/7 activation in MEF A1-2A-BIM cells, primary screen, A1 inhibitor project, cell-based, luminescence, HTS. Caspase-Glo 3/7 luminescence, 3 h; percent of clofoctol response, vehicle zero. caspase activation, % (no concentration beside the values). 0.066% of 330,000 active;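 active = over half of replicate activation scores above 10%, or exactly half above 10 with the replicate mean above 10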
CHOP inhibitor: inhibitors of CHOP promoter induction, primary screen, cell-based, unfolded protein response, luciferase reporter; CHO-K1 CHOP-promoter luciferase, tunicamycin-induced, 15-18 h; AID 2732, 2010; inhibition, % at 10 µM; 3.8% of 220,000 active;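 active = compounds that reduced the stress-induced luciferase reporter signal by more than about 70% of percent inhibition, limit read from the data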;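 also: 0% = tunicamycin plus vehicle and 100% = wells without tunicamycin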
UPR CHOP act: activators of apoptotic CHOP UPR arm, primary screen, cell-based, CHO-CHOP luciferase reporter, luminescence, uHTS; UPR activation; percent of tunicamycin response over DMSO baseline; activation, % at 10 µM; 0.34% of 330,000 active;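 active = at 10 µM dose, activation of 40% or more, normalized to positive control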;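 also: 100% = tunicamycin at 10 µg/mL and 0% = DMSO alone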
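Material: CHO-CHOP cells, stable luciferase reporter of PERK-eIF2a-CHOP signalling; quantity: 500 reporter cells seeded per well; buffer or medium: F12 medium containing 10% fetal bovine serum; compound: one dose, 10 µM in 0.5% DMSO; incubation: 6 h compound treatment, 37 °C; measured by: Steady-Glo luciferase luminescence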
The depositor's hits bear a star; ? = inconclusive; nt = no result given. The sample as a whole holds a higher share of hits than the screen did.

SMILES | UPR XBP1 act | A1 inh | CHOP inhibitor | UPR CHOP act
Cc1cccc(NC(=O)Nc2nnc(N3CCCCC3C)s2)c1C (stereo not drawn) | 4.9 | 0.1 | 79.8* | 4.5
COc1ccc(-c2nc(-c3ccc(Br)o3)no2)cc1 | -5.3 | -6.3 | 75.8* | -0.6
CCN1CCC2(CC1)N=C(c1ccc(F)cc1)C(=S)N2C(=O)c1ccc(C(C)(C)C)cc1 | -1.1 | 0.7 | 92.8* | 1.3
O=C(Nc1cc(C(F)(F)F)ccc1Cl)C1CCN(c2nnc(-n3cccc3)s2)CC1 | nt | nt | 83.4* | nt
CN(CCc1ccccc1)C1CCCN(C(=O)Cn2cccn2)C1 (stereo not drawn) | -2.5 | 0.0 | nt | -1.8
CSc1ncc(C(=O)Nc2cccnc2)c(C(F)(F)F)n1 | -3.5 | 0.1 | nt | -1.6
CCOC(=O)C(=Cc1ccc(-c2ccsc2C(=O)OC)o1)C(=O)OCC | 19.1 | 0.9 | -41.5 | 5.0
Cc1ccc(S(=O)(=O)N/N=C/c2cccc3nccnc23)cc1 | -1.9 | 1.2 | 11.0 | -1.2
Cc1ccc(C(=O)NC(CCc2ccccc2)C(=O)O)cc1 (stereo not drawn) | 1.9 | nt | nt | 1.0
Cc1c(Cl)c([N+](=O)[O-])nn1CCCC(=O)Nc1cccc(Cl)c1 | -4.6 | -0.2 | 41.9 | -0.3
CC1(C)CC2CC(C)(CN2C(=O)COc2cccc3ccccc23)C1 (stereo not drawn) | 0.1 | 1.3 | 91.3* | -0.7
CCc1nc(NC(C)(C)C)c2cnn(-c3ccccc3)c2n1 | -0.2 | 0.5 | 8.0 | 6.4
NC(=O)c1ccccc1NC(=O)CN1CCN(Cc2ccc(Cl)cc2Cl)CC1 | -3.9 | 0.4 | nt | -0.4
CCCCOC(=O)C1=C(C)Nc2nnnn2C1c1ccccc1Cl (stereo not drawn) | -0.7 | -0.1 | 83.5* | 1.4
Cc1ccc(NS(=O)(=O)c2ccc(N3CCN(c4ccc(O)cc4)CC3)c([N+](=O)[O-])c2)c(C)c1 | 0.6 | 0.1 | 73.3* | 0.5
Nc1n[nH]c(N)c1N=Nc1cccc(C(F)(F)F)c1 | 1.3 | 1.4 | nt | 0.9
Cc1noc(C)c1COC(=O)C1CCN(S(=O)(=O)c2c(Cl)cccc2Cl)CC1 | -3.9 | -0.3 | nt | 0.6
CCOc1ccc(Nc2cc(C)nc3nc(C)nn23)cc1 | -0.6 | 5.2* | -19.0 | 0.4
Cc1nc(-c2ccc(NC(=O)c3ccc(Br)o3)cc2)cs1 | -3.1 | -10.1 | nt | 4.8
CCCCn1c(=O)c(C(=O)N/N=C/c2ccc(F)cc2)c(O)c2ccccc21 | 0.8 | 1.2 | 15.8 | -0.4
CCOc1ccc(-c2[nH]ncc2Oc2ccccc2OC)c(O)c1 | -1.8 | ? | 82.0* | 0.3
Cc1ccc(-c2csc3nc4c5ccccc5c(NCCCN5CCOCC5)nn4c(=O)c23)cc1 | 6.6 | 1.5 | 11.2 | 3.1
COC(=O)C(Cc1cnc(Cl)s1)(C(=O)OC)c1ccc([N+](=O)[O-])cc1[N+](=O)[O-] | -0.8 | -0.1 | -14.0 | 0.3
O=C(CSc1ncnc2c1cnn2-c1ccccc1)NCC1CCCO1 (stereo not drawn) | -0.3 | -3.2 | nt | 0.6
CCOC(=O)/C(C#N)=C/c1c(Oc2cccc(C)c2)nc2c(C)cccn2c1=O | 0.9 | 0.6 | 77.0* | -0.3
SMILES | UPR XBP1 act | A1 inh | CHOP inhibitor | UPR CHOP act
CC(=O)C(Cl)C(=O)Nc1ccccc1 (stereo not drawn) | nt | nt | 83.1* | nt
CCOC(=O)C1=C(C)N(C)C(C)=C(C(=O)OCC)C1c1ccc(Cl)cc1 | 2.8 | -2.1 | 79.6* | 1.2
COc1cc(CNc2ccc3[nH]c(=O)[nH]c3c2)ccc1OCc1ccccc1F | 0.9 | -3.2 | nt | 13.8
Cc1cc(N/N=C/c2ccc(O)cc2O)nc(-n2nc(C)cc2C)n1 | nt | -1.5 | -13.9 | nt
COc1cc(Cl)c(C)cc1NC(=O)c1ccc(NS(=O)(=O)c2ccc(F)c(F)c2)cc1 | 1.4 | 0.4 | 78.7* | -1.6
CCOC(=O)c1ccc(NC(=O)c2ccccc2[N+](=O)[O-])cc1 | -2.0 | -0.5 | -13.4 | 6.2
O=c1c2c3nc4ccccc4nc3n(Cc3ccccc3)c2ncn1Cc1ccco1 | nt | nt | 73.7* | nt
COC(=O)c1c(C)[nH]c(C(=O)CSc2nnnn2-c2ccccc2)c1C | 8.6 | 0.3 | 77.2* | -0.6
Cc1ccc2c(c1)c1c(n2CC(O)Cn2c(C)nc3ccccc32)/C(=N\O)CCC1 (stereo not drawn) | 1.6 | 1.3 | 87.3* | -1.4
CC1CCCC(NC(=O)NC(=O)COC(=O)C2=NN(c3ccccc3)C(=O)CC2)C1C (stereo not drawn) | 0.1 | nt | nt | -1.0
Cc1csc(NC(=O)c2cc3c(s2)-c2ccccc2OC3)n1 | 3.6 | -1.6 | 81.0* | 19.0
COC(=O)c1cc(OC)c(OC)cc1NCC(=O)Nc1ccc(C)cc1 | -1.1 | 0.2 | 9.5 | 1.5
Cc1ccc2nc(N/N=C\c3ccc([N+](=O)[O-])o3)nc(-c3ccccc3)c2c1 | 3.6 | 2.6 | 49.5 | 8.2
CC(C)(C)C(=O)/C(=C/c1ccncc1)n1cncn1 | -6.1 | 0.8 | 84.6* | 25.4
O=C(COC(=O)c1nc(Cl)c(Cl)c(Cl)c1Cl)NCc1ccccc1 | -0.6 | nt | nt | 4.3
COc1ccc(-c2cc(C(F)(F)F)nc(NC3CCCC3)n2)cc1OC | 7.3 | -0.5 | 73.5* | 1.7
CCCCN(CCCNC(=O)CN1C(=O)COc2ccccc21)c1ccccc1 | -2.2 | 1.5 | 73.8* | 0.5
Cc1ccccc1-c1noc(-c2cccs2)n1 | 0.3 | -2.9 | 89.5* | 4.0
Cc1cccc2cc3c(NC(=O)C(C)(C)C)nn(CC(C)C)c3nc12 | 2.3 | 1.3 | nt | 1.4
Cc1cccc2c1[nH]c1nc(N/N=C\c3ccco3)nnc12 | 0.8 | -0.7 | 85.3* | 4.5
C=C(C)COc1ccc(-c2[nH]ncc2Oc2ccccc2OC)c(O)c1 | 0.4 | 0.7 | 0.0 | 1.4
O=C1CC(SC(=Nc2ccccc2)Nc2ccccc2)C(=O)N1c1ccc(Cl)c(Cl)c1 (stereo not drawn) | -0.6 | 0.3 | 90.1* | 1.3
CCc1nc(N2CCC(C)CC2)c2oc3ccccc3c2n1 | -0.1 | -0.2 | 70.2* | 2.4
COc1ccc(-c2cc(C3CCN(c4cc(Cl)nc(N)n4)CC3)[nH]n2)cc1 | 1.7 | 1.7 | 73.0* | 4.6
CCc1ccc(OC2=NS(=O)(=O)c3ccccc32)cc1 | nt | nt | -2.0 | nt
COc1ccc(-c2nnc(NC(=O)c3ccc(S(=O)(=O)N4CCc5ccccc5C4)cc3)o2)cc1 | 0.2 | 0.5 | 71.1* | 9.5
Fc1ccccc1/C=N/n1c(COc2ccccc2)n[nH]c1=S | 7.5 | 0.5 | nt | 1.5
O=C(O)c1cn(-c2ccccc2)nc1-c1ccncc1 | -2.3 | 2.2 | 15.7 | -0.9
CC(OC(=O)C1CC1)C(=O)Nc1cc(Cl)cc(Cl)c1 (stereo not drawn) | -2.2 | 1.0 | nt | 1.6
COc1ccc(Cn2c(=O)[nH]c3cc(C(=O)N4CCN(Cc5ccccc5)CC4)ccc3c2=O)cc1 | -2.6 | -0.4 | 71.8* | -2.9

Bioassay records (PubChem)
